Data taken from ChEMBL document CHEMBL1132098, “2,7-diazabicyclo[3.3.0]octanes as novel h5-HT receptor agonists” (Bioorg Med Chem Lett, 1999).

Columns and labels:
[1] = target: T1, 5-hydroxytryptamine receptor 1D (Homo sapiens, UniProt P28221); assay: Maximum stimulation of [35S]GTP-gamma-S, binding expressed relative to the maximal effect produced by the 5-HT; assay type: functional
Outline: (§1)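 Agonist-induced [35S]GTPγS binding measured in CHO cells stably transfected with the human 5-HT1D receptor. Maximal effect expressed as % of the 5-HT maximum.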

[2] = system: Rattus norvegicus; assay: Drug concentration was measured in plasma samples originating from the cardiac puncture (systemic) at 0.5 hr post administration; assay type: functional, organism-based
Outline: (§2)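 Rats dosed orally at 3 mg/kg (5 mL/kg, aqueous formulation). Plasma taken from the hepatic portal vein and by cardiac puncture (systemic) at 0.5 and 2 h after dosing. Drug concentration reported in ng/mL.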

[3] = system: Rattus norvegicus; assay: Drug concentration was measured in plasma samples originating from the hepatic portal vein (hpv) at 0.5 hr post administration; assay type: functional, organism-based; outline: as §2
[4] = system: Rattus norvegicus; assay: Drug concentration was measured in plasma samples originating from the hepatic portal vein (hpv) at 2 hr post administration; assay type: functional, organism-based; outline: as §2
[5] = system: Rattus norvegicus; assay: Drug concentration was measured in plasma samples originating from the cardiac puncture (systemic) at 2 h post administration; assay type: functional, organism-based; outline: as §2
[6] = target: Serotonin 1 receptors; 5-HT1B & 5-HT1D (Homo sapiens) (UniProt P28222+P28221); assay: Selectivity ratio for h-5-HT 1B receptor to that of h5-HT 1D receptors.; assay type: protein assay
Outline: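 Displacement of [3H]-5-HT binding at cloned human 5-HT1B and 5-HT1D receptors, with radioligand at roughly its KD for each receptor. Ratio obtained by dividing the mean IC50 values for the two receptors.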

[7] = target: T1, 5-hydroxytryptamine receptor 1D; assay: Ability to displace [3H]- -5-HT binding to cloned 5-hydroxytryptamine 1D receptor stably expressed in chinese hamster cells (CHO cells); assay type: cell-based
Outline: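 Human 5-HT1D receptor cloned and stably expressed in CHO cells. Displacement of [3H]-5-HT binding, with radioligand at roughly its KD for the receptor. At least three independent experiments, each run in duplicate. IC50 reported as geometric mean with limits derived from the SEM.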

[8] = Acid dissociation constant was determined; assay type: ADME
[9] = target: T1, 5-hydroxytryptamine receptor 1D; assay: Measurement of agonist induced [35S]GTP-gamma-S, binding in CHO cells stably transfected with 5-hydroxytryptamine 1D receptor; assay type: functional, cell-based; outline: as §1

T1 sequence (P28221 whole entry): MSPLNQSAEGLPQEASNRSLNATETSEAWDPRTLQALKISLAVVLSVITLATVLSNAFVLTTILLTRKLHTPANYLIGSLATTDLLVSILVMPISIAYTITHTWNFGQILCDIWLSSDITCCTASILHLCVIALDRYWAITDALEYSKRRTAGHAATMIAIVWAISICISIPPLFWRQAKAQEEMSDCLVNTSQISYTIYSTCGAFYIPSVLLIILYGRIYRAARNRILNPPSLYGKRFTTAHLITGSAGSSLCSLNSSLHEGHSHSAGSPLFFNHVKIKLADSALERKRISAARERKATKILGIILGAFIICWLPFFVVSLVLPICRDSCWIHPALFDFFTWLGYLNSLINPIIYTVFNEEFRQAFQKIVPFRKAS

Compound: c1ccc(CNC[C@@H]2CCN(CCc3c[nH]c4ccc(-n5cnnc5)cc34)C2)cc1
- Efficacy [1]: 102
- Absorption [2]: < 5 ng/mL
- Absorption [3]: < 5 ng/mL
- Absorption [4]: < 5 ng/mL
- Absorption [5]: < 5 ng/mL
- Selectivity [6]: 62

Compound: CN1C[C@@H](CN(C#N)Cc2ccccc2)C[C@@H]1Cc1c[nH]c2ccc(-n3ccnc3)cc12
- IC50 [7]: 3.3 nM
- Selectivity [6]: 6.7

Compound: CN(Cc1ccccc1)C[C@H]1C[C@H](Cc2c[nH]c3ccc(-n4ccnc4)cc23)N(C)C1
- Absorption [2]: < 4 ng/mL
- IC50 [7]: 0.9 nM
- pKa [8]: 8.7
- Absorption [3]: 21 ng/mL
- Absorption [4]: 30 ng/mL
- Absorption [5]: < 4 ng/mL
- Selectivity [6]: 6.9

Compound: CN1[C@@H](Cc2c[nH]c3ccc(-n4ccnc4)cc23)C[C@@H]2CN(Cc3ccccc3)C[C@@H]21 (racemic)
- Efficacy [1]: 69
- Absorption [2]: 47 ng/mL
- IC50 [7]: 0.7 nM
- Absorption [3]: 558 ng/mL
- Absorption [4]: 105 ng/mL
- EC50 [9]: 1.2 nM
- Absorption [5]: 10 ng/mL
- Selectivity [6]: 8.4

Compound: CN1[C@@H](Cc2c[nH]c3ccc(-n4cnnc4)cc23)C[C@@H]2CN(CCc3cccc(F)c3)C[C@@H]21 (racemic)
- Efficacy [1]: 63
- IC50 [7]: 1.2 nM
- EC50 [9]: 1.9 nM
- Selectivity [6]: 15

Compound: CN1[C@@H](Cc2c[nH]c3ccc(-n4cnnc4)cc23)C[C@@H]2CN(Cc3ccc(F)cc3)C[C@@H]21 (racemic)
- Efficacy [1]: 88
- IC50 [7]: 0.8 nM
- EC50 [9]: 2.9 nM
- Selectivity [6]: 13

Compound: CN1[C@@H](Cc2c[nH]c3ccc(-n4cnnc4)cc23)C[C@@H]2CN(Cc3ccccc3)C[C@@H]21 (racemic)
- Efficacy [1]: 96
- IC50 [7]: 0.9 nM
- pKa [8]: 8.5
- EC50 [9]: 0.5 nM
- Selectivity [6]: 6.7
